Assays:
Assay type in all cases: organism-based
Set-up in all cases: route oral
Conditions in all cases: in vivo, 336 h
[1] = system: Homo sapiens; assay: Toxicity in patient with mucormycosis assessed as absolute neutrophil count at 5 to 20 mg/kg/day, po for 14 days (reference value: 5.2/uL)
In short: (§1)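 Open-label deferasirox given to patients with mucormycosis. One patient with coexisting hepatic disease received 5 mg/kg of body weight/day for 20 days. Laboratory values were reported as medians (interquartile range) at diagnosis, at start of deferasirox, at end of deferasirox, and at a final time point.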

[2] = system: Homo sapiens; assay: Toxicity in patient with mucormycosis assessed as aspartate transaminase level at 5 to 20 mg/kg/day, po for 14 days (reference value: 27 U/l); in short: as §1
[3] = system: Homo sapiens; assay: Toxicity in patient with mucormycosis assessed as hemoglobin level at 5 to 20 mg/kg/day, po for 14 days (reference value: 9 mg/dl); in short: as §1
[4] = system: Homo sapiens; assay: Toxicity in patient with mucormycosis assessed as alkaline phosphatase level at 5 to 20 mg/kg/day, po for 14 days (reference value: 126 U/l); in short: as §1
[5] = system: Homo sapiens; assay: Toxicity in patient with mucormycosis assessed as platelet count at 5 to 20 mg/kg/day, po for 14 days (reference value: 217/uL); in short: as §1
[6] = system: Homo sapiens; assay: Toxicity in patient with mucormycosis assessed as blood urea nitrogen level at 5 to 20 mg/kg/day, po for 14 days (reference value: 34 mg/dl); in short: as §1
[7] = system: Homo sapiens; assay: Toxicity in patient with mucormycosis assessed as total bilirubin level at 5 to 20 mg/kg/day, po for 14 days (reference value: 0.8 mg/dl); in short: as §1
[8] = system: Homo sapiens; assay: Toxicity in patient with mucormycosis assessed as glucose level at 5 to 20 mg/kg/day, po for 14 days (reference value: 131 mg/dl); in short: as §1
[9] = system: Homo sapiens; assay: Toxicity in patient with mucormycosis assessed as alanine transaminase level at 5 to 20 mg/kg/day, po for 14 days (reference value: 21 U/l); in short: as §1
[10] = system: Homo sapiens; assay: Toxicity in patient with mucormycosis assessed as WBC count at 5 to 20 mg/kg/day, po for 14 days (reference value: 8.1/uL); in short: as §1
[11] = system: Homo sapiens; assay: Toxicity in patient with mucormycosis assessed as creatinine level at 5 to 20 mg/kg/day, po for 14 days (reference value: 1.6 mg/dl); in short: as §1

O=C(O)c1ccc(-n2nc(-c3ccccc3O)nc2-c2ccccc2O)cc1 [DEFERASIROX]
Activity [1]: 5.4 10^3 cells/µL
Activity [2]: 28 U/L
Activity [3]: 9 g/dL
Activity [4]: 314 U/L
Activity [5]: 199 10^3 cells/µL
Activity [6]: 43 mg/dL
Activity [7]: 0.6 mg/dL
Activity [8]: 104 mg/dL
Activity [9]: 49 U/L
Activity [10]: 10.8 10^3 cells/µL
Activity [11]: 1.9 mg/dL
